Substitutions are numbered along the chain they refer to.
Experiments:
Conditions in all cases: stereoisomer not certain
[1] = target: T1, OR2T34 (Homo sapiens) (UniProt Q8NGX1)
T1 sequence (whole entry): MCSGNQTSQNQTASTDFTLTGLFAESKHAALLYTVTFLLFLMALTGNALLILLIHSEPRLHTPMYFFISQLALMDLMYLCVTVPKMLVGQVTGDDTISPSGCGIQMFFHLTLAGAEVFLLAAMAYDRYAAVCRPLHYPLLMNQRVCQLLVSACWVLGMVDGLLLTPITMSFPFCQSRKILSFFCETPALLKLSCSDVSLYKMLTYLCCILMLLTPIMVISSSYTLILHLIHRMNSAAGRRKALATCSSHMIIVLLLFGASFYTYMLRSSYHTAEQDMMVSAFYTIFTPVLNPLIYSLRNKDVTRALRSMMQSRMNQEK
Procedure, shortened: (§1)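 Assay methods differ from source to source, frequently being transient luciferase assays in mammalian cell lines. For each receptor–molecule pair, the label responsive (active) applies when the original authors judged the measured signal statistically different from baseline, and non-responsive (inactive) applies otherwise.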

[2] = target: T2, OR2T11 (Homo sapiens) (UniProt Q8NH01)
T2 sequence (whole entry): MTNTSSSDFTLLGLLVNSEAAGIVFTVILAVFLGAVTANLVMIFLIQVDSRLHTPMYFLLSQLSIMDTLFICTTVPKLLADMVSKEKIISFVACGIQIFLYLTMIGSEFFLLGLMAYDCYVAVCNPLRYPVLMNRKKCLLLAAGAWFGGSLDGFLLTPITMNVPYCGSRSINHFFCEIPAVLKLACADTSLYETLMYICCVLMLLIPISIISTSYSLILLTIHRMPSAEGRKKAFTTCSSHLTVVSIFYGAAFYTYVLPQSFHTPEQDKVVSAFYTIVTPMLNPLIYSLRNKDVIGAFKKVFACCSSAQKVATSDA
Procedure, shortened: as §1

[3] = target: T3, OR2T12 (Homo sapiens) (UniProt Q8NG77)
T3 sequence (whole entry): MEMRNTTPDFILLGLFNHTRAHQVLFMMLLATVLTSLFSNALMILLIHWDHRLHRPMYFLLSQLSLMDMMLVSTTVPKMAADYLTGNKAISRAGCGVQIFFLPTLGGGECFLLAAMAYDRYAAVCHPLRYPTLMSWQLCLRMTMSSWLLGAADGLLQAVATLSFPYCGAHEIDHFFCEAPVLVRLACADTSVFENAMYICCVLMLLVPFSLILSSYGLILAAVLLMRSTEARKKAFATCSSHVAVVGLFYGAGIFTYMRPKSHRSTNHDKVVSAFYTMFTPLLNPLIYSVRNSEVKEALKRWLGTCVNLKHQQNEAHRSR
Procedure, shortened: as §1

[4] = target: T4, OR2T2 (Homo sapiens) (UniProt Q6IF00)
T4 sequence (whole entry): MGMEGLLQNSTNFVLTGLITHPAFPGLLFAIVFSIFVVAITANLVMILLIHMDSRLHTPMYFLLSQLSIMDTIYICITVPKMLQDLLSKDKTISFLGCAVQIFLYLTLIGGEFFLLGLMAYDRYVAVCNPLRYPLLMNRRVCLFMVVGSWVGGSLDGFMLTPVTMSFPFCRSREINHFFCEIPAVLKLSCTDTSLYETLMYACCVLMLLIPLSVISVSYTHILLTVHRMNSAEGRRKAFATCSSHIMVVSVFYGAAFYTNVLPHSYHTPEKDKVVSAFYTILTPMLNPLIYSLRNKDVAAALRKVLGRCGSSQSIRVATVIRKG
Procedure, shortened: as §1

[5] = system: T5, OR2T2 L104F L262Q
T5 sequence (whole entry): T4 sequence (whole entry) with L104F, L262Q
Procedure, shortened: as §1

[6] = system: T6, OR2T2 L104F
T6 sequence (whole entry): T4 sequence (whole entry) with L104F
Procedure, shortened: as §1

[7] = system: T7, OR2T2 Q313H
T7 sequence (whole entry): T4 sequence (whole entry) with Q313H
Procedure, shortened: as §1

[8] = target: T8, OR2T27 (Homo sapiens) (UniProt Q8NH04)
T8 sequence (whole entry): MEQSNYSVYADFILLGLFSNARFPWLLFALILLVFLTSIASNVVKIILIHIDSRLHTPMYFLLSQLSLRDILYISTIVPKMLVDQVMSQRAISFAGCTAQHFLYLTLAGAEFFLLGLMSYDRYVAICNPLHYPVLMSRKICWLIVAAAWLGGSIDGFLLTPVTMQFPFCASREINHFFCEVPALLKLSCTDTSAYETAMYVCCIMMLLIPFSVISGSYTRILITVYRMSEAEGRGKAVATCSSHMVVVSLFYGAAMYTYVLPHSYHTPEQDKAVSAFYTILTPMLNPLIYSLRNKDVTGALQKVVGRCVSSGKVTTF
Procedure, shortened: as §1

[9] = target: T9, OR2T29 (Homo sapiens) (UniProt Q8NH02)
T9 sequence (whole entry): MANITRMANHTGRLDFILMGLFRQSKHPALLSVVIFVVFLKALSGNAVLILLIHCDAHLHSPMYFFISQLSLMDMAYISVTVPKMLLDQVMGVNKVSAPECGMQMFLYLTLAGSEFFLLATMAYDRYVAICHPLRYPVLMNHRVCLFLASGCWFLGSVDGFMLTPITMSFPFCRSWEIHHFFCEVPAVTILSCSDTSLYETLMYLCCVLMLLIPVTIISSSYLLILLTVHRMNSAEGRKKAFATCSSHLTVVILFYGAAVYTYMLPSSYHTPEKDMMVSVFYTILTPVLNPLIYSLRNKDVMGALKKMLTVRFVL
Procedure, shortened: as §1

[10] = target: T10, OR2T3 (Homo sapiens) (UniProt Q8NH03)
T10 sequence (whole entry): T1 sequence (whole entry) with H109Y, M202T, T204M, T214A, R239H, R267P
Procedure, shortened: as §1

[11] = system: T11, OR2T3 L256F
T11 sequence (whole entry): T1 sequence (whole entry) with H109Y, M202T, T204M, T214A, R239H, L256F, R267P
Procedure, shortened: as §1

[12] = system: T12, OR2T3 R298C
T12 sequence (whole entry): T1 sequence (whole entry) with H109Y, M202T, T204M, T214A, R239H, R267P, R298C
Procedure, shortened: as §1

[13] = system: T13, OR2T3 Y109H
T13 sequence (whole entry): T1 sequence (whole entry) with M202T, T204M, T214A, R239H, R267P
Procedure, shortened: as §1

[14] = target: T14, OR2T33 (Homo sapiens) (UniProt Q8NG76)
T14 sequence (whole entry): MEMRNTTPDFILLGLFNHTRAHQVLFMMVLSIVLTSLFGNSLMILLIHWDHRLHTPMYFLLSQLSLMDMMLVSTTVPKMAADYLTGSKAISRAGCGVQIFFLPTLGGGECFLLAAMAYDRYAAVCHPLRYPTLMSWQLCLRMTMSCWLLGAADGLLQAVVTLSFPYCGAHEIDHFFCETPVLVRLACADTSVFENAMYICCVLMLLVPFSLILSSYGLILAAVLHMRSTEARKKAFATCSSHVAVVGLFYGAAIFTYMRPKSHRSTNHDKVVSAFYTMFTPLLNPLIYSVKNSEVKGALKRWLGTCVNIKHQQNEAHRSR
Procedure, shortened: as §1

[15] = target: T15, OR2T35 (Homo sapiens) (UniProt Q8NGX2)
T15 sequence (whole entry): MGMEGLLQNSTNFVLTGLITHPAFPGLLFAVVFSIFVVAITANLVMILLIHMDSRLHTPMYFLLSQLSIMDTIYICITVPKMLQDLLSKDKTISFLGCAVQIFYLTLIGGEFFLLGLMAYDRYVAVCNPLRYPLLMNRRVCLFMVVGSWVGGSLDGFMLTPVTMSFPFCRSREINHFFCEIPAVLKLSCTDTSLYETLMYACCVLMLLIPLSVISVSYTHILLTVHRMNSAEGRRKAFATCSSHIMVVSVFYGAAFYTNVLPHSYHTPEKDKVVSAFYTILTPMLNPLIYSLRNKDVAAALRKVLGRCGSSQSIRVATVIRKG
Procedure, shortened: as §1

[16] = target: T16, OR2T4 (Homo sapiens) (UniProt Q8NH00)
T16 sequence (whole entry): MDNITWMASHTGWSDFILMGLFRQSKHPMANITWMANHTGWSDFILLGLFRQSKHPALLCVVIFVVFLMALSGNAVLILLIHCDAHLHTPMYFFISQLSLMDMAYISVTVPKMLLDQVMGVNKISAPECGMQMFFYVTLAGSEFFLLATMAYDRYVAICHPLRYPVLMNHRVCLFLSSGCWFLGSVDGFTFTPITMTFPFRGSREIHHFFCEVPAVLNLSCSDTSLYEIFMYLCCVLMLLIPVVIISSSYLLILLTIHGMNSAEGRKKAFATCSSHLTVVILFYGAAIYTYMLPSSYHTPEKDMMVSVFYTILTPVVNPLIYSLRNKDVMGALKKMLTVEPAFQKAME
Procedure, shortened: as §1

[17] = target: T17, OR2T5 (Homo sapiens) (UniProt Q6IEZ7)
T17 sequence (whole entry): T9 sequence (whole entry) with R13K, Q24R
Procedure, shortened: as §1

[18] = system: T18, OR2T5 K13R K41M G45E
T18 sequence (whole entry): T9 sequence (whole entry) with Q24R, K41M, G45E
Procedure, shortened: as §1

[19] = system: T19, OR2T5 K13R L134F
T19 sequence (whole entry): T9 sequence (whole entry) with Q24R, L134F
Procedure, shortened: as §1

[20] = target: T20, OR2T6 (Homo sapiens) (UniProt Q8NHC8)
T20 sequence (whole entry): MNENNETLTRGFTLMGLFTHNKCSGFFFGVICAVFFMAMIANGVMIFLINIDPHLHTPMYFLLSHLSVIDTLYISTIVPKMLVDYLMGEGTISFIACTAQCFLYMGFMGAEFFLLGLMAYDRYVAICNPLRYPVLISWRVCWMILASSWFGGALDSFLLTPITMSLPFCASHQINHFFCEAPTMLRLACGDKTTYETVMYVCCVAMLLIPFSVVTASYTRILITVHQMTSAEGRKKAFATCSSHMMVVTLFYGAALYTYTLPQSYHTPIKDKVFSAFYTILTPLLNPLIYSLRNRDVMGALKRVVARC
Procedure, shortened: as §1

Measured: odorant receptor agonist call

CC1CC(C)(c2ccccc2)CO1 (stereo not drawn)
inactive: [1]

CC(=O)OCc1ccccc1
inactive: [1]

CC1=C(O)C(=O)C(C)O1 (stereo not drawn)
inactive: all assays above

CC(C)=CCCC(C)=CCO
inactive: [1] | [16]

CCC1OC(C)=C(O)C1=O (stereo not drawn)
inactive: all assays above

Cc1cnc(C)c(C)n1
inactive: all assays above

CCC(S)C(C)CO (stereo not drawn)
not listed: [5] | [6] | [7] | [11] | [12] | [13] | [18] | [19]
inactive: all other assays above

CC=CC(=O)C1C(C)=CCCC1(C)C (stereo not drawn)
active: [1]

CCCCCC1COCCC1OC(C)=O (stereo not drawn)
inactive: [1]

OCc1ccccc1
inactive: [1]

CC(=O)c1c(C)c([N+](=O)[O-])c(C(C)(C)C)c([N+](=O)[O-])c1C
not listed: [5] | [6] | [7] | [11] | [12] | [13] | [18] | [19]
inactive: all other assays above

CCCCC1CCC(=O)O1 (stereo not drawn)
inactive: [1]

CCCCCC(=O)C(C)C(C)=O (stereo not drawn)
not listed: [5] | [6] | [7] | [11] | [12] | [13] | [18] | [19]
inactive: all other assays above

CC1=NC(C)C(C)S1 (stereo not drawn)
inactive: all assays above

CCC1OC(=O)C(O)=C1C (stereo not drawn)
inactive: all assays above

Cc1ccc(C(C)C)cc1O
inactive: [1]

CCCCCC1C(=O)CCC1CC(=O)OC (stereo not drawn)
inactive: [1]

CCCC(C)C(=O)OCC (stereo not drawn)
inactive: [1]

CC(=O)C=CC1=C(C)CCCC1(C)C
inactive: [1]

C=CC(C)(CCC=C(C)C)OC(C)=O (stereo not drawn)
inactive: [1]

CC1=C(O)C(=O)OC1C (stereo not drawn)
inactive: all assays above

CCCCCC(S)C(C)CO (stereo not drawn)
not listed: [5] | [6] | [7] | [11] | [12] | [13] | [18] | [19]
inactive: all other assays above

CCCCC(S)C(C)CO (stereo not drawn)
not listed: [5] | [6] | [7] | [11] | [12] | [13] | [18] | [19]
inactive: all other assays above

COC1CC2CC1C1CC(C=O)CC21 (stereo not drawn)
inactive: [1]

CC(CO)CS (stereo not drawn)
not listed: [5] | [6] | [7] | [11] | [12] | [13] | [18] | [19]
inactive: all other assays above

C=CC(C)(O)CCC=C(C)CCC=C(C)C (stereo not drawn)
inactive: [1]

CC(C)=CCCC(C)CC=O (stereo not drawn)
inactive: [1]

CCC(=O)C=CC1C(C)=CCCC1(C)C (stereo not drawn)
inactive: [1]

CC1=CCC2CC1C2(C)C (stereo not drawn)
inactive: [1]
active: [16]

CC(C)CCCC(C)(C)O
inactive: [1]

CC(C)(C)C1CCCCC1OCCCCO (stereo not drawn)
inactive: [1]

CCCC(S)CCOC(C)=O (stereo not drawn)
inactive: all assays above

Cc1occc(=O)c1OC(=O)C(C)C
inactive: [1]

CCCCCCC=CCCC=O
not listed: [11] | [19]
inactive: all other assays above

CCC=C(C)C(O)CCCCC (stereo not drawn)
inactive: [1]

CC1CCCCCCCCCCCCC(=O)C1 (stereo not drawn)
not listed: [5] | [6] | [7] | [11] | [12] | [13] | [18] | [19]
inactive: all other assays above

COc1ccc(C)cc1
inactive: [1]

C=CCOC(=O)COCCC(C)C
inactive: [1]

CC(CC=O)c1ccc(C(C)(C)C)cc1 (stereo not drawn)
inactive: [1]

From the M2OR odorant receptor database
